The values below come from paper PMC10316739 (Drug Delivery, 2023).

The subject of one series is luteinizing hormone (LH). The series can be described thus: Pharmacodynamics: plasma LH. Format: in vivo, female Sprague–Dawley rats. As to conditions: rats, triptorelin 9 μg/kg s.c., ELISA, n = 8. In outline:
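Six-week-old female rats (200 g ± 20 g) with similar cycles were split randomly into two groups of eight. One group received subcutaneous drug solution (9 μg/kg). The other received the microneedle patch (9 μg/kg) on shaved back skin, finger-pressed 3 min before the base was removed. Orbital-plexus blood was taken into heparinised tubes at 0.5–48 h and plasma stored at −80 °C. LH was measured by ELISA kit.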

Series [1] can be described thus: Pharmacokinetics of triptorelin in rats. Format: in vivo, female Sprague–Dawley rats. The essentials:
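Female rats aged 6 weeks were randomised into two groups (n = 8). One group received a 9 μg/kg subcutaneous solution and the other a 9 μg/kg microneedle patch on shaved back skin, pressed 3 min. Heparinised orbital-plexus blood was sampled at 0.5, 1, 2, 4, 8, 24 and 48 h. Plasma was centrifuged, stored at −80 °C and assayed by LC–MS/MS. PK parameters were computed from concentration–time profiles.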

For series [2] the following is noted: stated in introduction; ref Bethesda, [2012]; cited from earlier work.
[3] abbreviates: female, Sprague-Dawley, rat, plasma, sc, 9 ug/kg.

On to `CC(C)C[C@H](NC(=O)[C@@H](Cc1c[nH]c2ccccc12)NC(=O)[C@H](Cc1ccc(O)cc1)NC(=O)[C@H](CO)NC(=O)[C@H](Cc1c[nH]c2ccccc12)NC(=O)[C@H](Cc1c[nH]cn1)NC(=O)[C@@H]1CCC(=O)N1)C(=O)N[C@@H](CCCNC(=N)N)C(=O)N1CCC[C@H]1C(=O)NCC(N)=O` [triptorelin, Triptorelin acetate], for which the “plasma LH levels at 48 h” value in the series with luteinizing hormone (LH) is recorded as “returned to a normal physiological state”. For the same compound, in series [1] (setting [3]), the area under the curve AUC(0-t) is 8.65 ± 0.41 ng·h/mL, the concentration peaked (Cmax) at 10.5 ± 0.6 ng/mL, the Tmax came to 0.5 h and the half-life was 2.11 ± 0.05 h. Also, in series [1] (rats, 9 μg/kg s.c., 24 h, LC–MS/MS), the “triptorelin concentration in plasma at 24 h” value is “could not be detected”. Further, the “enhanced activity compared with GnRH” value in series [2] was 100 fold.
